Source: ChEMBL document CHEMBL5126632, “Balancing Affinity, Selectivity, and Cytotoxicity of Hydrazone-Based G-Quadruplex Ligands for Activation of Interferon β Genes in Cancer Cells” (J Med Chem, 2022)
pEC50, pIC50, pKd: −log10 of the molar value. Activity calls are given as the source filed them. No cut-off for these calls is given here.

How the values were obtained:
Quadruplex DNA [1] = test: Displacement of thiazole orange from c-kit1 G4 quadruplex d(DNA AGGGAGGGCGCTGGGAGGAGGG) DNA (unknown origin) assessed as relative affinity by fluorescent intercalator displacement assay; type: nucleic-acid assay
Outline: (§1)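 G4 DNA at 0.25 μM with 0.5 μM thiazole orange in 5 mM potassium phosphate pH 7.0 containing 20 mM KCl (LiCl for c-myc), 20 °C. Ligand titrated from 0.5 to 20 molar equiv with 3 min equilibration per addition. Excitation 485 nm, emission 500–650 nm. %displacement = 100 − (F/F0×100); DC50 is the concentration displacing 50% TO. Duplicate titrations.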

U2OS [2] = test: Cytotoxicity against human U2OS cells assessed as cell survival preincubated for 24 hrs with compound further incubated for 48 hrs in drug free medium by MTT assay; type: functional, cell-based
Outline: (§2)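 Exponentially growing cells seeded and treated 24 h after seeding with increasing concentrations for 24 h. Cells then recovered 48 h in drug-free medium. MTT added for 1 h at 37 °C, formazan dissolved in DMSO, absorbance read at 540 nm. IC50 from linear regression. Means ± SEM of two independent experiments in triplicate.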

[3] = Stabilization of F-c-kit1-T (unknown origin) assessed as difference in melting temperature t1/2 in presence of d(CGC GAA TTC GCG TIT CGC GAA TTC GCG) DNA hairpin (unknown origin) measured at 1:50 G4 to hairpin DNA ratio by FRET assay
Outline: (§3)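 FRET melting of 0.2 μM prefolded FAM/TAMRA dual-labelled c-kit1 G4 in 5 mM K phosphate pH 7.0 with 20 mM KCl. Ligand was added at 2 molar equiv, with unlabelled hairpin competitor at 3 or 10 μM final (15 or 50 equiv relative to G4). FAM emission was read at 520 nm (excitation 492 nm) while heating at 0.2 °C/min over 15–90 °C. ΔT1/2 is relative to no ligand; at least duplicate, averaged.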

Quadruplex DNA [4] = test: Binding affinity toc-myc G4 quadruplex d(TTAGGGTTAGGGTTAGGGTTAGGGTT) DNA (unknown origin) assessed as dissociation constant by Microscale thermophoresis analysis; type: nucleic-acid assay
Outline: (§4)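 MST with Cy5.5-labelled G4 oligonucleotide held at 20 nM, folded in 5 mM potassium phosphate pH 7.0 with 20 mM KCl plus 0.1% Tween. Ligand in 1:2 serial dilution mixed 1:1 with DNA, 20% DMSO final. Kd taken from binding curves.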

U2OS [5] = test: Induction of DNA damage in human U2OS cells assessed as increase in gammaH2AX phosphorylation at S139 incubated for 24 hrs by immunofluorescence microscopy; type: functional, cell-based; settings: read-out: IC50 (the source's name)
Outline: (§5)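 U2OS cells treated 24 h. Fixed with 4% formaldehyde, permeabilized with 0.5% Triton X-100, blocked with 8% BSA, stained with anti-γH2AX (1:500) and Alexa Fluor 594 secondary, DAPI counterstain. Fluorescence microscopy signal quantified as fold over untreated.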

Quadruplex DNA [6] = test: Stabilization of F-c-kit1-T quadruplex DNA (unknown origin) by measuring difference in melting temperature t1/2 by FRET assay; type: nucleic-acid assay
Outline: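 FRET melting of 0.2 μM prefolded FAM/TAMRA-labelled c-kit1 in 5 mM potassium phosphate pH 7.0 with 20 mM KCl, with ligand at 2 molar equiv. Unlabelled hairpin competitor added at 3 or 10 μM (15 or 50 equiv). FAM emission at 520 nm (excitation 492 nm) followed from 15 to 90 °C at 0.2 °C/min. ΔT1/2 versus no ligand. At least duplicate.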

Quadruplex DNA [7] = test: Stabilization of c-myc G4 quadruplex d(TTAGGGTTAGGGTTAGGGTTAGGGTT) DNA (unknown origin) assessed as thermal stability by measuring difference in melting temperature t1/2 by circular dichroism spectroscopy (reference value: 72 +/- 0.5 degC); type: nucleic-acid assay
Quadruplex DNA [8] = test: Binding affinity to c-kit2 G4 quadruplex d(CGGGCGGGCGCTAGGGAGGGT) DNA (unknown origin) assessed as dissociation constant by Microscale thermophoresis analysis; type: nucleic-acid assay; outline: as §4
Quadruplex DNA [9] = test: Stabilization of G4 quadruplex DNA in human U2OS cells assessed as BG4 foci formation by measuring fold increase in G4 structure at 10 uM by immunofluorescence microscopy; type: cell-based
Outline: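 U2OS cells on coverslips treated for […]. Fixed in methanol/acetic acid 3:1, permeabilized with 0.1% Triton X-100, blocked in 2% milk. Stained with 0.5 μg BG4 for 2 h, then anti-FLAG and Alexa Fluor 488 secondary. Signal quantified as fold over untreated.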

Quadruplex DNA [10] = test: Displacement of thiazole orange from c-kit2 G4 quadruplex d(CGGGCGGGCGCTAGGGAGGGT) DNA (unknown origin) assessed as relative affinity by fluorescent intercalator displacement assay; type: nucleic-acid assay; outline: as §1
Quadruplex DNA [11] = test: Stabilization of c-kit2 G4 quadruplex d(CGGGCGGGCGCTAGGGAGGGT) DNA (unknown origin) assessed as thermal stability by measuring difference in melting temperature t1/2 by circular dichroism spectroscopy (reference value: 61.5 +/- 0.5 degC); type: nucleic-acid assay
Quadruplex DNA [12] = test: Stabilization of c-kit1 G4 quadruplex d(DNA AGGGAGGGCGCTGGGAGGAGGG) DNA (unknown origin) assessed as thermal stability by measuring difference in melting temperature t1/2 by circular dichroism spectroscopy (reference value: 54 +/- 0.5 degC); type: nucleic-acid assay
Quadruplex DNA [13] = test: Binding affinity to c-kit1 G4 quadruplex d(DNA AGGGAGGGCGCTGGGAGGAGGG) DNA (unknown origin) assessed as dissociation constant by Microscale thermophoresis analysis; type: nucleic-acid assay; outline: as §4
[14] = Cytotoxicity against mouse MNMCA1 cells assessed as cell survival preincubated for 24 hrs with compound further incubated for 48 hrs in drug free medium by MTT assay; type: functional, cell-based; outline: as §2
[15] = Stabilization of F-c-kit1-T (unknown origin) assessed as difference in melting temperature t1/2 in presence of d(CGC GAA TTC GCG TIT CGC GAA TTC GCG) DNA hairpin (unknown origin) measured at 1:15 G4 to hairpin DNA ratio by FRET assay; outline: as §3
[16] = Genotoxicity in mouse MNMCA1 cells assessed as induction of micronuclei formation measured after 24 hrs by DAPI staining based analysis; type: toxicity, cell-based; settings: mnmca1, 24 h
Quadruplex DNA [17] = test: Displacement of thiazole orange from c-myc G4 quadruplex d(TTAGGGTTAGGGTTAGGGTTAGGGTT) DNA (unknown origin) assessed as relative affinity by fluorescent intercalator displacement assay; type: nucleic-acid assay; outline: as §1
[18] = Stabilization of d(CGC GAA TTC GCG TIT CGC GAA TTC GCG) DNA hairpin (unknown origin) assessed as thermal stability by measuring difference in melting temperature t1/2 by circular dichroism spectroscopy (reference value: 75.4 +/- 0.2 degC)
Outline: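 CD melting of 15 μM annealed hairpin duplex in 5 mM K phosphate pH 7.0 with 20 mM KCl, with or without ligand at 2 molar equiv added to the folded DNA. The signal was followed at 252 nm from 20 to 100 °C at 1 °C/min, with T1/2 taken from a curve fit. ΔT1/2 is relative to DNA alone; duplicate runs, averaged.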

Quadruplex DNA [19] = test: Stabilization of human Tel26 G4 quadruplex DNA assessed as thermal stability by measuring difference in melting temperature t1/2 by circular dichroism spectroscopy; type: nucleic-acid assay
MNMCA1 = test: Activation of IFN-beta in mouse MNMCA1 cells at 15 to 30 uM pretreated for 24 hrs followed by 48 hrs of drug recovery by ELISA; type: functional, cell-based; settings: dose 15-30 µM, time 72.0 hrs
Outline: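 MNMCA1 cells treated 24 h with compound at 15 or 30 μM, then 48 h recovery in fresh drug-free medium. IFN-B protein measured by ELISA in collected culture supernatants.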

[20] = Genotoxicity in mouse MNMCA1 cells assessed as induction of micronuclei formation at 5 uM incubated for 24 hrs by measuring fold change by DAPI staining based analysis; type: toxicity, cell-based; settings: mnmca1, 24 h
U2OS [21] = test: Induction of DNA damage in human U2OS cells assessed as fold increase in gammaH2AX phosphorylation at […] by measuring fold change at 10 uM incubated for 24 hrs by immunofluorescence microscopy; type: functional; outline: as §5
[22] = Genotoxicity in mouse MNMCA1 cells assessed as induction of micronuclei formation at 1 uM incubated for 24 hrs by measuring fold change by DAPI staining based analysis; type: toxicity, cell-based; settings: mnmca1, 24 h

SMILES	pIC50 (Quadruplex DNA [1])	pIC50 (U2OS [2])	ΔTm [3] [°C]	pKd (Quadruplex DNA [4])	pEC50 (U2OS [5])	ΔTm (Quadruplex DNA [6]) [°C]	ΔTm (Quadruplex DNA [7]) [°C]	pKd (Quadruplex DNA [8])	fold change (FC) (Quadruplex DNA [9])	pIC50 (Quadruplex DNA [10])	ΔTm (Quadruplex DNA [11]) [°C]	ΔTm (Quadruplex DNA [12]) [°C]	pKd (Quadruplex DNA [13])	pIC50 [14]	ΔTm [15] [°C]	fold change (FC) [16]	pIC50 (Quadruplex DNA [17])	ΔTm [18] [°C]	ΔTm (Quadruplex DNA [19]) [°C]	fold change (FC) (U2OS [21])	further results
Cc1ccc(-c2nc3ccn4c(/C=N/NC(=N)N)c(-c5ccccc5)nc4n3c2/C=N/NC(=N)N)cc1	5.85	4.33	19.2	5.82	4.34	25.4	16.9	7.40	2.4	5.85	> 30	18.2	7.52	4.41	22.2	0.4	5.80	1.3	4.8	–	Activity (MNMCA1): Active
N=C(N)N/N=C/c1c(-c2ccccc2)nc2ccn3c(CO)c(-c4ccccc4)nc3n12	–	4.84	12.1	5.10	4.85	10	2.8	5.89	–	–	18.6	9.7	5.70	4.45	11.1	–	–	2.3	1.8	2.32	fold change (FC) [20]: 2.5
OCc1c(-c2ccccc2)nc2n1ccc1nc(-c3ccccc3)c(/C=N/NC3=NCCN3)n12	–	4.61	8.4	4.43	4.62	8	1.7	5.60	–	–	14.7	7.1	5.10	4.92	7.8	–	–	1.3	2	1.55	fold change (FC) [20]: 2.5
O=Cc1c(-c2ccccc2)nc2n1ccc1nc(-c3ccccc3)c(/C=N/NC3=NCCN3)n12	–	5.40	–	–	5.40	–	–	–	–	–	–	–	–	5.64	–	–	–	–	–	1.55	fold change (FC) [22]: 2.5
N=C(N)N/N=C/c1c(-c2ccccc2)nc2ccn3c(C=O)c(-c4ccccc4)nc3n12	–	5.59	22.2	5.15	5.62	22	5.8	6.43	–	–	24.2	11.2	6.52	5.72	21.6	–	–	1.7	4.3	2.32	fold change (FC) [22]: 2.5
Clc1ccc(-c2nc3ccn4c(/C=N/NC5=NCCN5)c(-c5ccccc5)nc4n3c2/C=N/NC2=NCCN2)cc1	5.57	4.69	19.6	5.52	4.70	24.6	7.4	6.31	0.77	5.77	22	15.5	6.42	4.63	21.4	0.4	5.74	1.2	6.3	1.37	–
